Experimental data published in ChEMBL document CHEMBL1123783, “Synthesis and anticonvulsant activity of analogues of 4-amino-N-(1-phenylethyl)benzamide” (J Med Chem, 1987).

What was measured:
Mus musculus [1] = test: Compound was evaluated for anticonvulsant activity against maximal electric shock (MES) induced convulsions after 30 minutes;C is inactive at 300 mg/kg.; format: functional, organism-based; set-up: dose 300 mg/kg
Mus musculus [2] = test: Compound was evaluated for anticonvulsant activity against subcutaneous pentylenetetrazole-induced convulsions after 4 hr; C is inactive at 300 mg/kg.; format: functional, organism-based; set-up: dose 300 mg/kg
Outline: (§1)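 Male Carworth Farms number-one mice were dosed ip in 30% PEG 400, at 30, 100 or 300 mg/kg (sometimes 600 mg/kg). Pentylenetetrazole, 85 mg/kg as a 0.5% solution, was injected subcutaneously in the posterior midline. Protection meant no episode of clonic spasms lasting at least 5 s during a 30-min observation period.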

Mus musculus [3] = test: Compound was evaluated for toxicity by rotarod assay method after 4 hr; C is inactive at 300 mg/kg.; format: organism-based; set-up: dose 300 mg/kg; details: in vivo
Outline: (§2)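 Male Carworth Farms number-one mice received test compound intraperitoneally in 30% polyethylene glycol 400 at 30, 100 and 300 mg/kg, with 600 mg/kg in some cases. Neurological deficit was read at 30 min or 4 h after dosing on a 1-in.-diameter knurled plastic rod turning at 6 rpm. Toxicity was scored as failure to stay on the rod for 1 min.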

Mus musculus [4] = test: Compound was evaluated for toxicity by rotarod assay method after 30 minutes; C is inactive at 300 mg/kg.; format: organism-based; set-up: dose 300 mg/kg; details: in vivo, 0.5 h; outline: as §2
Mus musculus [5] = test: Compound was evaluated for anticonvulsant activity against maximal electric shock (MES) induced convulsions after 4 hr; C is inactive at 300 mg/kg.; format: functional, organism-based; set-up: dose 300 mg/kg
Mus musculus [6] = test: Compound was evaluated for anticonvulsant activity against subcutaneous pentylenetetrazole-induced convulsions after 30 minutes;C is inactive at 300 mg/kg.; format: functional, organism-based; set-up: dose 300 mg/kg; outline: as §1
Mus musculus [7] = test: Compound was evaluated for anticonvulsant activity against subcutaneous pentylenetetrazole-induced convulsions after 30 minutes at a dose of 300 mg/kg; format: functional; outline: as §1
Mus musculus [8] = test: Compound was evaluated for toxicity by rotarod assay method after 30 minutes; C indicates no activity at 300 mg/kg.; format: organism-based; set-up: dose 300 mg/kg; details: in vivo, 0.5 h; outline: as §2
Mus musculus [9] = test: Compound was evaluated for toxicity by rotarod assay method after 4 hr; C indicates no activity at 300 mg/kg.; format: organism-based; set-up: dose 300 mg/kg; details: in vivo; outline: as §2
Mus musculus [10] = test: Compound was evaluated for anticonvulsant activity against subcutaneous pentylenetetrazole-induced convulsions after 4 hr at a dose of 300 mg/kg; format: functional; outline: as §1
Mus musculus [11] = test: Compound was evaluated for anticonvulsant activity against maximal electric shock (MES) induced convulsions after 4 hr at a dose of 300 mg/kg; format: functional
Mus musculus [12] = test: Compound was evaluated for anticonvulsant activity against maximal electric shock (MES) induced convulsions after 30 minutes at a dose of 100 mg/kg; format: functional
Mus musculus [13] = test: Compound was evaluated for anticonvulsant activity against maximal electric shock (MES) induced convulsions after 4 hr; C indicates no activity at 300 mg/kg.; format: functional, organism-based; set-up: dose 300 mg/kg
Mus musculus [14] = test: Compound was evaluated for anticonvulsant activity against maximal electric shock (MES) induced convulsions after 30 minutes at a dose of 300 mg/kg; format: functional
Mus musculus [15] = species on record: Mus musculus; test: Compound was evaluated for anticonvulsant activity against maximal electric shock induced seizures; format: functional
Outline: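 Male Carworth Farms number-one mice received the compound ip in 30% polyethylene glycol 400 before maximal electroshock testing, at several dose levels. The median effective dose (ED50) was obtained by the graphical method.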

Mus musculus [16] = test: Compound was evaluated for toxicity by rotarod assay method after 30 minutes at a dose of 100 mg/kg; format: organism-based; set-up: dose 100 mg/kg; details: in vivo, 0.5 h; outline: as §2
Mus musculus [17] = test: Compound was evaluated for toxicity by rotarod assay method after 4 hr at a dose of 100 mg/kg; format: organism-based; set-up: dose 100 mg/kg; details: in vivo; outline: as §2
Mus musculus [18] = test: Compound was evaluated for anticonvulsant activity against maximal electric shock (MES) induced convulsions after 4 hr at a dose of 100 mg/kg; format: functional
Mus musculus [19] = test: Compound was evaluated for anticonvulsant activity against maximal electric shock (MES) induced convulsions after 30 minutes at a dose of 30 mg/kg; format: functional
Mus musculus [20] = test: Compound was evaluated for anticonvulsant activity against subcutaneous pentylenetetrazole-induced convulsions after 30 minutes; D indicates no activity at 100 mg/kg; format: functional, organism-based; set-up: dose 100 mg/kg; outline: as §1
[21] = Protective index is the ratio of TD50 to ED50; format: ADME; details: for selectivity ratio: read-out: Protective index
Outline: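 Protective index was calculated as rotorod TD50 divided by anti-MES ED50. Both were graphical median doses from ip dosing in 30% PEG 400 in male Carworth Farms mice.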

[22] = Compound was evaluated for anticonvulsant activity by rotarod procedure; format: ADME, organism-based; details: mouse, in vivo
Outline: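 Male Carworth Farms mice were dosed ip in 30% PEG 400 and then placed on a knurled plastic rod 1 in. in diameter, rotating at 6 rpm. Neurotoxicity was failure to stay on the rod for 1 min. TD50 was derived graphically.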

Mus musculus [23] = test: Compound was evaluated for anticonvulsant activity against subcutaneous pentylenetetrazole-induced convulsions after 4 hr; D indicates no activity at 100 mg/kg; format: functional, organism-based; set-up: dose 100 mg/kg; outline: as §1
Mus musculus [24] = test: Compound was evaluated for toxicity by rotarod assay method after 4 hr at a dose of 300 mg/kg; format: organism-based; set-up: dose 300 mg/kg; details: in vivo; outline: as §2
Mus musculus [25] = test: Compound was evaluated for anticonvulsant activity against subcutaneous pentylenetetrazole-induced convulsions after 30 minutes;C indicates no activity at 300 mg/kg.; format: functional, organism-based; set-up: dose 300 mg/kg; outline: as §1
Mus musculus [26] = test: Compound was evaluated for anticonvulsant activity against subcutaneous pentylenetetrazole-induced convulsions after 4 hr; C indicates no activity at 300 mg/kg.; format: functional, organism-based; set-up: dose 300 mg/kg; outline: as §1
Mus musculus [27] = test: Compound was evaluated for anticonvulsant activity against maximal electric shock (MES) induced convulsions after 30 minutes; C is inactive at 300 mg/kg.; format: functional, organism-based; set-up: dose 300 mg/kg
Mus musculus [28] = test: Compound was evaluated for toxicity by rotarod assay method after 30 minutes at a dose of 300 mg/kg; format: organism-based; set-up: dose 300 mg/kg; details: in vivo, 0.5 h; outline: as §2
Mus musculus [29] = test: Compound was evaluated for anticonvulsant activity against subcutaneous pentylenetetrazole-induced convulsions; format: functional; details: sc; outline: as §1

| SMILES | Activity (Mus musculus [1]) | Activity (Mus musculus [2]) | Toxicity (Mus musculus [3]) | Toxicity (Mus musculus [4]) | Activity (Mus musculus [5]) | Activity (Mus musculus [6]) | Activity (Mus musculus [7]) | Toxicity (Mus musculus [8]) | Toxicity (Mus musculus [9]) | also measured |
| --- | --- | --- | --- | --- | --- | --- | --- | --- | --- | --- |
| CN(C)c1ccc(C(=O)Nc2ccccc2)cc1 | No activity at 300 mg/kg | No activity at 300 mg/kg | No activity at 300 mg/kg | No activity at 300 mg/kg | No activity at 300 mg/kg | No activity at 300 mg/kg |  |  |  |  |
| CNc1ccc(C(=O)NC(C)c2ccccc2)cc1 (stereo not drawn) |  |  |  |  |  |  | 2 | No activity at 300 mg/kg | No activity at 300 mg/kg | Activity (Mus musculus [10]): 2; Activity (Mus musculus [11]): 2; Activity (Mus musculus [12]): 3 |
| CC(NC(=O)c1ccc(N)cc1)c1ccc(Cl)cc1 (stereo not drawn) |  |  |  |  |  |  | 2 | No activity at 300 mg/kg | No activity at 300 mg/kg | Activity (Mus musculus [13]): No activity at 300 mg/kg; Activity (Mus musculus [14]): 2; Activity (Mus musculus [10]): 2 |
| CNc1ccc(C(=O)NCc2ccccc2)cc1 | No activity at 300 mg/kg | No activity at 300 mg/kg | No activity at 300 mg/kg | No activity at 300 mg/kg | No activity at 300 mg/kg | No activity at 300 mg/kg |  |  |  |  |
| CC(NC(=O)c1ccc(N(C)C)cc1)c1ccccc1 (stereo not drawn) | No activity at 300 mg/kg | No activity at 300 mg/kg | No activity at 300 mg/kg | No activity at 300 mg/kg | No activity at 300 mg/kg | No activity at 300 mg/kg |  |  |  |  |
| CNCc1ccc(C(=O)NC(C)c2ccccc2)cc1 (stereo not drawn) |  |  |  |  |  |  |  |  |  | ED50 (Mus musculus [15]): 13.5 mg/kg; Toxicity (Mus musculus [16]): 3; Toxicity (Mus musculus [17]): 3; Activity (Mus musculus [18]): 3; Activity (Mus musculus [19]): 4; Activity (Mus musculus [20]): No activity at 100 mg/kg; selectivity ratio [21]: 1.66; TD50 [22]: 22.4 mg/kg; Activity (Mus musculus [23]): No activity at 100 mg/kg |
| CC(NC(=O)c1ccc(N)cc1)c1ccc(F)cc1 (stereo not drawn) |  |  |  |  |  |  |  | No activity at 300 mg/kg |  | Toxicity (Mus musculus [24]): 2; Activity (Mus musculus [14]): 2; Activity (Mus musculus [18]): 3; Activity (Mus musculus [25]): No activity at 300 mg/kg; Activity (Mus musculus [26]): No activity at 300 mg/kg |
| CC(=O)Nc1ccc(C(=O)NC(C)c2ccccc2)cc1 (stereo not drawn) | No activity at 300 mg/kg | No activity at 300 mg/kg | No activity at 300 mg/kg | No activity at 300 mg/kg | No activity at 300 mg/kg | No activity at 300 mg/kg |  |  |  |  |
| CCOC(=O)Nc1ccc(C(=O)NC(C)c2ccccc2)cc1 (stereo not drawn) |  | No activity at 300 mg/kg | No activity at 300 mg/kg | No activity at 300 mg/kg | No activity at 300 mg/kg | No activity at 300 mg/kg |  |  |  | Activity (Mus musculus [27]): No activity at 300 mg/kg |
| CC(NC(=O)c1ccccc1)c1ccc(N)cc1 (stereo not drawn) |  |  |  |  |  |  | 2 |  | No activity at 300 mg/kg | Toxicity (Mus musculus [28]): 2; ED50 (Mus musculus [15]): 68.2 mg/kg; Activity (Mus musculus [11]): 2; Activity (Mus musculus [26]): No activity at 300 mg/kg; Protective index [21]: 1.51; selectivity ratio [21]: 2.79; Activity (Mus musculus [12]): 3; TD50 [22]: 190 mg/kg; ED50 (Mus musculus [29]): 126 mg/kg |
